From ChEMBL document CHEMBL5346861, “Designing quinoline-isoniazid hybrids as potent anti-tubercular agents inhibiting mycolic acid biosynthesis” (Eur J Med Chem, 2022)
≈ marks a conversion by molar mass, not a printed value. Calls of active or inactive are those of the source. The calls are words filed in the database; no cut-off is given here.

Legend:
[1] = tested on: Mycobacterium tuberculosis; assay: Antimycobacterial activity against Mycobacterium tuberculosis mc2 6230 assessed as inhibition of bacterial growth measured after 7 days by broth dilution method; format: functional; settings: mc2 6230, 168 h, time 7 day
How it was run: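 Pantothenate auxotroph carrying empty pMV261. 2-fold serial dilutions, 37 °C, no agitation, 7 days. MIC99 is the lowest concentration with no turbidity change. DMSO vehicle control.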

[2] = tested on: Mycobacteroides abscessus; assay: Antimycobacterial activity against Mycobacterium abscessus CIP104536 rough variant assessed as inhibition of bacterial growth measured after 4 days by broth dilution method; format: functional; settings: CIP104536, 96 h, time 4 day
How it was run: (§1)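 MIC99 by CLSI broth 2-fold serial dilution in CaMHB. Inoculum 5.10⁶ CFU/mL. Incubated at 30 °C and read by turbidity after 4 days. DMSO vehicle control, INH reference.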

[3] = tested on: Mycobacterium tuberculosis; assay: Antimycobacterial activity against Mycobacterium tuberculosis mc2 6230 assessed as reduction in log10 CFU at 5 times of MIC measured after 3 days by time-killing kinetics assay; format: functional; settings: time 3 day
How it was run: (§2)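 Exposed to 1x, 5x or 20x MIC at 37 °C for up to 6 days. Serial dilutions plated on 7H10/OADC/pantothenate and colonies counted after 3 weeks. Mean of four independent experiments in technical triplicate, with SD. DMSO negative control.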

[4] = tested on: Mycobacteroides abscessus; assay: Antimycobacterial activity against Mycobacterium abscessus CIP104536 smooth variant assessed as inhibition of bacterial growth measured after 4 days by broth dilution method; format: functional; settings: CIP104536, 96 h, time 4 day; how it was run: as §1
[5] = Cytotoxicity against human THP-1 cells assessed as reduction in cell viability measured after 24 hrs by resazurin staining based analysis; format: toxicity
How it was run: (§3)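 THP-1 monocytes differentiated with 20 ng/mL PMA for 48 hrs at 1×10^5 cells/well. Compounds added by serial dilution from 100 µg/mL for 24 or 72 hrs at 37 °C and 5% CO₂. Resazurin 10% for 4 hrs, fluorescence at ex 540/em 590 nm. Mean of three independent experiments in triplicate. INH and RFB reference drugs.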

Vero = assay: Cytotoxicity against African green monkey Vero cells assessed as reduction in cell viability measured after 24 hrs by resazurin staining based analysis; format: toxicity; settings: chlorocebus sabaeus
How it was run: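 Vero cells in RPMI 1640 with 10% FCS, 2×10^4 cells/well, adhered overnight at 37 °C and 5% CO₂. Compounds added at 100 to 0.78 µg/mL for 24 hrs. 10% resazurin added for 4 hrs, fluorescence read at ex 540/em 590 nm.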

[6] = Cytotoxicity against human THP-1 cells assessed as reduction in cell viability measured after 72 hrs by resazurin staining based analysis; format: toxicity; how it was run: as §3
[7] = tested on: Mycobacterium tuberculosis; assay: Antimycobacterial activity against Mycobacterium tuberculosis mc2 6230 assessed as reduction in log10 CFU at 1 time of MIC measured after 6 days by time-killing kinetics assay; format: functional, organism-based; settings: time 6.0 day; how it was run: as §2
Mycobacterium marinum = assay: Antimycobacterial activity against Mycobacterium marinum M strain assessed as inhibition of bacterial growth measured after 6 days by broth dilution method; format: functional; settings: 144 h, time 6 day
How it was run: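 MIC99 by 2-fold serial broth dilution in 7H9 with 10% OADC and 0.025% tyloxapol. Inoculum 5.10⁶ CFU/mL. Incubated without agitation at 30 °C, scored for no turbidity change after 6 days. DMSO vehicle control.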

[8] = tested on: Mycobacterium tuberculosis; assay: Antimycobacterial activity against Mycobacterium tuberculosis mc2 6230 assessed as reduction in log10 CFU at 20 times of MIC measured after 6 days by time-killing kinetics assay; format: functional; settings: time 6 day; how it was run: as §2
[9] = tested on: Mycobacterium tuberculosis; assay: Antimycobacterial activity against Mycobacterium tuberculosis mc2 6230 assessed as inhibition of bacterial growth at 1 ug/ml measured after 7 days by broth dilution method; format: functional, organism-based; settings: dose 1.0 µg/ml, time 7.0 day
[10] = tested on: Mycobacterium tuberculosis; assay: Inhibition of mycolic acid biosynthesis in Mycobacterium tuberculosis mc2 6230 assessed as decrease in methoxy-mycolic acid incubated for 15 mins followed by 14C-labeled acetate addition measured after 7 hrs by TLC analysis; format: functional, organism-based; settings: time 435.0 min
[11] = tested on: Mycobacterium tuberculosis; assay: Inhibition of mycolic acid biosynthesis in Mycobacterium tuberculosis mc2 6230 assessed as decrease in keto-mycolic acid incubated for 15 mins followed by 14C-labeled acetate addition measured after 7 hrs by TLC analysis; format: functional, organism-based; settings: time 435.0 min
[12] = tested on: Mycobacterium tuberculosis; assay: Inhibition of mycolic acid biosynthesis in Mycobacterium tuberculosis mc2 6230 assessed as decrease in alpha-mycolic acid incubated for 15 mins followed by 14C-labeled acetate addition measured after 7 hrs by TLC analysis; format: functional, organism-based; settings: time 435.0 min
[13] = tested on: Mycobacterium tuberculosis; assay: Antimycobacterial activity against Mycobacterium tuberculosis H37Rv assessed as inhibition of bacterial growth; format: functional
[14] = Selectivity index, […] Mycobacterium abscessus CIP104536 rough variant to CC50 for cytotoxicity against human THP-1 cells; format: toxicity, cell-based; settings: read-out: Selectivity Index
[15] = Selectivity index, […] Mycobacterium tuberculosis H37Rv to CC50 for cytotoxicity against human THP-1 cells; format: toxicity, cell-based; settings: read-out: Selectivity Index
[16] = Selectivity index, […] Mycobacterium abscessus CIP104536 smooth variant to CC50 for cytotoxicity against human THP-1 cells; format: toxicity, cell-based; settings: read-out: Selectivity Index
[17] = Selectivity index, […] Mycobacterium marinum M strain to CC50 for cytotoxicity against human THP-1 cells; format: toxicity, cell-based; settings: read-out: Selectivity Index
[18] = tested on: Mycobacterium tuberculosis; assay: Inhibition of mycolic acid biosynthesis in Mycobacterium tuberculosis mc2 6230 assessed as decrease in alpha-mycolic acid at 1.25 ug/ml incubated for 15 mins followed by 14C-labeled acetate addition measured after 7 hrs by TLC analysis; format: functional, organism-based; settings: dose 1.25 µg/ml, time 435.0 min
[19] = tested on: Mycobacterium tuberculosis; assay: Inhibition of mycolic acid biosynthesis in Mycobacterium tuberculosis mc2 6230 assessed as decrease in methoxy-mycolic acid at 1.25 ug/ml incubated for 15 mins followed by 14C-labeled acetate addition measured after 7 hrs by TLC analysis; format: functional, organism-based; settings: dose 1.25 µg/ml, time 435.0 min
[20] = tested on: Mycobacterium tuberculosis; assay: Inhibition of mycolic acid biosynthesis in Mycobacterium tuberculosis mc2 6230 assessed as decrease in keto-mycolic acid at 1.25 ug/ml incubated for 15 mins followed by 14C-labeled acetate addition measured after 7 hrs by TLC analysis; format: functional, organism-based; settings: dose 1.25 µg/ml, time 435.0 min
[21] = tested on: Mycobacterium tuberculosis; assay: Inhibition of fatty acid methyl esters production in Mycobacterium tuberculosis mc2 6230 incubated for 15 mins followed by 14C-labeled acetate addition measured after 7 hrs by TLC analysis; format: functional; settings: time 435.0 min

In the case of O=C(N/N=C/c1ccc(OCc2cn(CCNc3ccnc4cc(Cl)ccc34)nn2)cc1)c1cccnc1, the MIC [1] was greater than 200 µg/mL.

O=C(N/N=C/c1ccc(OCc2cn(CCCNc3ccnc4cc(Cl)ccc34)nn2)cc1)c1ccncc1 showed an MIC [2] greater than 200 µg/mL, an Activity [3] of 2 log10CFU/ml and an MIC [4] greater than 200 µg/mL. For the same molecule, the CC50 at 24 h [5] was greater than 100 µg/mL, the Activity (Vero) was “Non-Toxic” and the CC50 at 72 h [6] was 67 µg/mL (≈ 124 µM). The Activity [7] was “Active”, the MIC (Mycobacterium marinum) was 50 µg/mL (≈ 92.4 µM) and the Activity [8] was roughly 3 log10CFU/ml. The Activity [9] was “Active” and the MIC [1] was 0.5 µg/mL (≈ 0.924 µM).

Work on O=C(N/N=C/c1ccc(OCc2cn(CCCNc3ccnc4cc(Cl)ccc34)nn2)cc1)c1cccnc1 yielded an MIC [1] greater than 200 µg/mL.

Molecule O=Cc1ccc(OCc2cn(CCCNc3ccnc4cc(Cl)ccc34)nn2)cc1 has an MIC [2] greater than 200 µg/mL, an MIC [4] greater than 200 µg/mL and an MIC (Mycobacterium marinum) of 200 µg/mL (≈ 474 µM). It also gave an MIC [1] of 50 µg/mL (≈ 119 µM).

Molecule O=Cc1ccc(OCc2cn(CCNc3ccnc4cc(Cl)ccc34)nn2)cc1 has an MIC [1] greater than 200 µg/mL.

For NNC(=O)c1ccncc1 [ISONIAZID], the MIC [2] was greater than 200 µg/mL, the inhibition [10] was “Dose-Dependent Effect” and the inhibition [11] was “Dose-Dependent Effect”. For the same molecule, the MIC [4] was greater than 200 µg/mL, the inhibition [12] was “Dose-Dependent Effect” and the MIC (Mycobacterium marinum) was 25 µg/mL (≈ 182 µM). The MIC [1] was 0.05 µg/mL (≈ 0.365 µM).

For COc1cc(/C=N/NC(=O)c2cnccn2)ccc1OCc1cn(-c2ccnc3cc(Cl)ccc23)nn1, the MIC [1] was greater than 200 µg/mL.

For COc1cc(/C=N/NC(=O)c2cccnc2)ccc1OCc1cn(CCCNc2ccnc3cc(Cl)ccc23)nn1, the MIC [1] was greater than 200 µg/mL.

Clc1ccc2c(N3CCNCC3)ccnc2c1 showed an MIC [1] of 92 µg/mL (≈ 371 µM).

In the case of O=C(N/N=C/c1ccccc1-n1cc(CN2CCN(c3ccnc4cc(Cl)ccc34)CC2)nn1)c1cnccn1, the MIC [1] was greater than 200 µg/mL.

O=C(N/N=C/c1ccccc1)c1ccncc1 [N'-BENZYLIDENE ISONICOTINOHYDRAZIDE] gave an MIC [13] of 0.05 µg/mL (≈ 0.222 µM).

With COc1cc(/C=N/NC(=O)c2cccnc2)ccc1OCc1cn(-c2ccnc3cc(Cl)ccc23)nn1 the MIC [1] was greater than 200 µg/mL.

For O=C(N/N=C/c1ccc(OCc2cn(-c3ccnc4cc(Cl)ccc34)nn2)cc1)c1cccnc1, the MIC [1] was greater than 200 µg/mL.

Work on O=C(N/N=C/c1ccc(OCc2cn(-c3ccnc4cc(Cl)ccc34)nn2)cc1)c1cnccn1 yielded an MIC [1] greater than 200 µg/mL.

With O=C(N/N=C/c1ccc(OCc2cn(-c3ccnc4cc(Cl)ccc34)nn2)cc1)c1ccncc1 the MIC [2] was greater than 200 µg/mL, the Activity [3] was 2 log10CFU/ml and the MIC [4] was greater than 200 µg/mL. For the same molecule, the CC50 at 24 h [5] was greater than 100 µg/mL, the Activity (Vero) was “Non-Toxic” and the CC50 at 72 h [6] was greater than 100 µg/mL. The Activity [7] was “Active”, the selectivity ratio [14] was greater than 200 and the selectivity ratio [15] was greater than 200. For the same molecule, the MIC (Mycobacterium marinum) was greater than 200 µg/mL, the Activity [8] was roughly 3 log10CFU/ml and the selectivity ratio [16] was greater than 200. For the same molecule, the selectivity ratio [17] was greater than 200, the Activity [9] was “Active” and the MIC [1] was 0.25 µg/mL (≈ 0.517 µM).

With O=C(N/N=C/c1ccccc1-n1cc(CN2CCN(c3ccnc4cc(Cl)ccc34)CC2)nn1)c1ccncc1 the MIC [2] was greater than 200 µg/mL, the inhibition [10] was “Dose-Dependent Effect” and the inhibition [11] was “Dose-Dependent Effect”. It also gave an Activity [3] of 2 log10CFU/ml, an MIC [4] greater than 200 µg/mL and a CC50 at 24 h [5] of 13 µg/mL (≈ 23.5 µM). For the same molecule, the inhibition [12] was “Dose-Dependent Effect”, the inhibition [18] was “Active” and the CC50 at 72 h [6] was 18 µg/mL (≈ 32.6 µM). For the same molecule, the Activity [7] was “Active”, the MIC (Mycobacterium marinum) was 50 µg/mL (≈ 90.6 µM) and the Activity [8] was roughly 3 log10CFU/ml. For the same molecule, the inhibition [19] was “Active”, the inhibition [20] was “Active” and the Activity [9] was “Active”. For the same molecule, the inhibition [21] was “inactive” and the MIC [1] was 0.25 µg/mL (≈ 0.453 µM).
